Measured values taken from article PMC10262780 (Nature structural & molecular biology, 2022).
Square brackets hold non-standard residues; d marks the D form. Ends that are not written are not given here. * marks the point of attachment. FITC = O=C1OC2(c3ccc(O)cc3Oc3cc(O)ccc32)c2ccc(NC(=S)*)cc21; pS = N[C@@H](COP(=O)(O)O)C(=O)O

What was measured:
[1] = biological target: T1, Rb (human Retinoblastoma protein AB domain) (Homo sapiens, UniProt P06400, DEL582-642); assay: Isothermal titration calorimetry; format: binding; settings: ITC
T1 sequence (P06400 with tags, fused parts or gaps DEL582-642): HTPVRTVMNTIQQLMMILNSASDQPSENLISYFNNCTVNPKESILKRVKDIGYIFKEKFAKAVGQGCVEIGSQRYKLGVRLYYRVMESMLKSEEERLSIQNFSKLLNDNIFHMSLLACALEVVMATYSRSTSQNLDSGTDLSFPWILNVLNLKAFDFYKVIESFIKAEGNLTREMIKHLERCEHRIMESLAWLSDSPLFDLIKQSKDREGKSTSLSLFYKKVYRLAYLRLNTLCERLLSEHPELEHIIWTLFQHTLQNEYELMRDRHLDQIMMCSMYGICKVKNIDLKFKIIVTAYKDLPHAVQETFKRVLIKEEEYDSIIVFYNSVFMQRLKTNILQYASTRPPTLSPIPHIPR
Summary of the method: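 Human Rb AB domain (residues 372–787, loop 582–642 deleted), expressed in E. coli, in the cell at 5–30 µM. Peptide/protein titrant in the syringe at 50–300 µM. Cell and syringe samples co-dialysed 48 h at 4 °C in 20 mM sodium phosphate pH 7.0, 200 mM NaCl, 5 mM 2-mercaptoethanol, then degassed. Run at 20.0 °C unless stated, also 10–30 °C. 28 × 10-µl or 13 × 3-µl injections; enthalpy per mole of injectant fitted to a single-site model.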

[2] = biological target: human Retinoblastoma protein AB domain with a stabilizing loop deletion (372-787Δ582-642) (human) (UniProt P06400); assay: fluorescence polarisation
[3] = biological target: T2, human Retinoblastoma protein AB domain with a stabilizing loop deletion (372-787Δ582-642) (human, UniProt P06400 372-787, Δ582–642); assay: ITC
T2 sequence (looked up): T1 sequence (P06400 with tags, fused parts or gaps DEL582-642)

[4] = biological target: T2, human Retinoblastoma protein AB domain …; assay: fluorescence polarisation + ITC
[5] = biological target: T2, human Retinoblastoma protein AB domain …; assay: fluorescence polarisation
[6] = biological target: T2, human Retinoblastoma protein AB domain …; assay: fluorescence polarisation; remark: listed apart in the source
[7] = biological target: T3, Rb (human Retinoblastoma protein AB domain, 372–787Δ582–642) (Homo sapiens, UniProt P06400, DEL582-642); assay: Fluorescence polarization direct titration of FITC-labelled constructs with Rb; format: binding
T3 sequence (P06400 with tags, fused parts or gaps DEL582-642): T1 sequence (P06400 with tags, fused parts or gaps DEL582-642)

[8] = biological target: T1, Rb (human Retinoblastoma protein AB domain); assay: E2F competition; format: binding; settings: MBP fusion protein, competition experiment
[9] = biological target: DNA; settings: Oct-1 binding to DNA; cited from earlier work
[10] = from direct titration KD values

In the case of 116-VPEVIDLTCHEAGFPP-131 [E1ALxCxE], the “thermodynamic origin of binding to Rb” value ([1]; 20 mM Sodium Phosphate pH 7.0, 200 mM NaCl, 5mM 2-mercapto ethanol, 20 °C) is reported as “enthalpically driven”.

Molecule “Hum-2–2x: tandem repeat of the Hum-2 (HAdV40) linker between the HAdV5 E1AE2F and E1A_(LxCxE) motifs, MBP fusion” has a KD/KD,E1AWT [2] of 1.1.

SPSLDQDDYLWGLEAGEGISDLFD [Human E2F2 peptide (404-427)]: binds [3].

In the case of VPEVIDLTCHEAGFPP[pS]DDEDEEG [E1A_(LxCxE-ACP) peptide (HAdV5 E1A 116-139, phosphorylated at Ser132)], the “fold increase in binding affinity over E1A_(LxCxE)” value [4] is reported as 5 fold.

B1: MBP-E1AWT (uncleaved MBP fusion of HAdV5 E1A 36-146) (domain or fragment)
chain: SHFEPPTLHELYDLDVTAPEDPNEEAVSQIFPDSVMLAVQEGIDLLTFPPAPGSPEPPHLSRQPEQPEQRALGPVSMPNLVPEVIDLTCHEAGFPPSDDEDEEGEEFVLDY
Molecule B1 has a Kd [5] of 75 ± 17 pM.

{FITC}-VPEVIDLTCHEAGFPP [FITC-labelled E1A_(LxCxE) peptide (HAdV5 E1A 116-131)]: binds [6].

B2: FITC-labelled E1AΔE (domain or fragment)
chain: SHFEPPTAAAADLDVTAPEDPNEEAVSQIFPDSVMLAVQEGIDLLTFPPAPGSPEPPHLSRQPEQPEQRALGPVSMPNLVPEVIDLTCHEAGFPPSDDEDEEGEEFVLDY
modifications: FITC (fluorescein 5-isothiocyanate) on the N-terminus
B2: binds [6].

B3: FITC-labelled E1AΔL (domain or fragment)
chain: SHFEPPTLHELYDLDVTAPEDPNEEAVSQIFPDSVMLAVQEGIDLLTFPPAPGSPEPPHLSRQPEQPEQRALGPVSMPNLVPEVIDAAAAAGFPPSDDEDEEGEEFVLDY
modifications: FITC (fluorescein 5-isothiocyanate) on the N-terminus
B3: binds [6].

B4: E1AWT: adenovirus serotype 5 (HAdV5) Early 1A protein fragment (36–146), minimal Rb binding region (protein)
chain: B1 chain
modifications: left off: MBP, end not stated, cleaved
With B4 the “Ceff obtained from the affinities of the construct and the isolated motifs” value ([7]; Ceff=(KD,E2F*KD,LxCxE)/KD) was 0.52 ± 0.09 mM, the “total ΔGBINDING” value ([7]; binding to Rb) was -14.24 kcal/mol and the “affinity enhancement compared to E2F2” value [7, 10] was 40 fold. For the same molecule, the “affinity enhancement compared to the individual E1A SLiMs” value [7, 10] was 4000 fold.

B5: E1AΔL: E1AWT variant with LxCxE motif mutated to poly-alanine (122-LTCHE-126Δ122-AAAA-125) (protein)
chain: B3 chain
modifications: left off: MBP, end not stated, cleaved
With B5 the “heat behaviour of binding to Rb (exothermic/endothermic)” value ([1]; Rb in cell, peptide/protein as titrant) was “endothermic”.

B6: MBP-E1AWT: uncleaved MBP fusion protein of E1AWT (protein)
chain: B1 chain
modifications: left off: MBP, end not stated, kept
With B6 the “binding affinity compared with cleaved E1AWT” value [8] was “same binding affinity as cleaved E1AWT”.

B7: Oct-1: POU domain activator Oct-1 binding to DNA (protein, UniProt P14859 1-743, looked up)
POU domain, class 2, …: MNNPSETSKPSMESGDGNTGTQTNGLDFQKQPVPVGGAISTAQAQAFLGHLHQVQLAGTSLQAAAQSLNVQSKSNEESGDSQQPSQPSQQPSVQAAIPQTQLMLAGGQITGLTLTPAQQQLLLQQAQAQAQLLAAAVQQHSASQQHSAAGATISASAATPMTQIPLSQPIQIAQDLQQLQQLQQQNLNLQQFVLVHPTTNLQPAQFIISQTPQGQQGLLQAQNLLTQLPQQSQANLLQSQPSITLTSQPATPTRTIAATPIQTLPQSQSTPKRIDTPSLEEPSDLEELEQFAKTFKQRRIKLGFTQGDVGLAMGKLYGNDFSQTTISRFEALNLSFKNMCKLKPLLEKWLNDAENLSSDSSLSSPSALNSPGIEGLSRRRKKRTSIETNIRVALEKSFLENQKPTSEEITMIADQLNMEKEVIRVWFCNRRQKEKRINPPSSGGTSSSPIKAIFPSPTSLVATTPSLVTSSAATTLTVSPVLPLTSAAVTNLSVTGTSDTTSNNTATVISTAPPASSAVTSPSLSPSPSASASTSEASSASETSTTQTTSTPLSSPLGTSQVMVTASGLQTAAAAALQGAAQLPANASLAAMAAAAGLNPSLMAPSQFAAGGALLSLNPGTLSGALSPALMSNSTLATIQALASGGSLPITSLDATGNLVFANAGGAPNIVTAPLFLNPQNLSLLTSNPVSLVSAAAASAGNSAPVASLHATSTSAESIQNSLFTVASASGAASTTTTASKAQ
For B7, the Kd [9] is listed as 71 pM and the “affinity enhancement by tethering” value [9] is listed as 2100 fold.
